From PMC7658073 (Clinical Pharmacokinetics, 2020)

How the values were obtained:
UGT1A1 = target: T1, UGT1A1 (Homo sapiens, UniProt P22309); assay: Inhibitory potency towards UGT isoforms; type: in vitro ADME
T1 sequence (P22309 26-533): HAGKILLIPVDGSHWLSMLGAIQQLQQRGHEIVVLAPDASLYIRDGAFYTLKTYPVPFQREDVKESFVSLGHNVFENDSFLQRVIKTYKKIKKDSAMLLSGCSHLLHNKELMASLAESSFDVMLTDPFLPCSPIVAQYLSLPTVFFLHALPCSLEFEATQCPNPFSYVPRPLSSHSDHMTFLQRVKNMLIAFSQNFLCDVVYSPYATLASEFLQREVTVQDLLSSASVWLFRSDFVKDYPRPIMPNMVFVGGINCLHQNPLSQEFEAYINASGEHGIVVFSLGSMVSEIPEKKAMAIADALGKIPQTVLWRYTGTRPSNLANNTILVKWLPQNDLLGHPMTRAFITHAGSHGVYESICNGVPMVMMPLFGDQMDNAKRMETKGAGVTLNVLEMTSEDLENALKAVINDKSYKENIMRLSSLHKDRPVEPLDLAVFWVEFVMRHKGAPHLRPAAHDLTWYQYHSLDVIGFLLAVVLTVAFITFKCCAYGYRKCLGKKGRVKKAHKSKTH

[1] = serum albumin main binding component; ref data on file; cited from earlier work
P-glycoprotein = P-glycoprotein (Homo sapiens, UniProt P08183); assay: Substrate properties towards P-gp; type: in vitro ADME
Sequence of P-glycoprotein (P08183 whole entry): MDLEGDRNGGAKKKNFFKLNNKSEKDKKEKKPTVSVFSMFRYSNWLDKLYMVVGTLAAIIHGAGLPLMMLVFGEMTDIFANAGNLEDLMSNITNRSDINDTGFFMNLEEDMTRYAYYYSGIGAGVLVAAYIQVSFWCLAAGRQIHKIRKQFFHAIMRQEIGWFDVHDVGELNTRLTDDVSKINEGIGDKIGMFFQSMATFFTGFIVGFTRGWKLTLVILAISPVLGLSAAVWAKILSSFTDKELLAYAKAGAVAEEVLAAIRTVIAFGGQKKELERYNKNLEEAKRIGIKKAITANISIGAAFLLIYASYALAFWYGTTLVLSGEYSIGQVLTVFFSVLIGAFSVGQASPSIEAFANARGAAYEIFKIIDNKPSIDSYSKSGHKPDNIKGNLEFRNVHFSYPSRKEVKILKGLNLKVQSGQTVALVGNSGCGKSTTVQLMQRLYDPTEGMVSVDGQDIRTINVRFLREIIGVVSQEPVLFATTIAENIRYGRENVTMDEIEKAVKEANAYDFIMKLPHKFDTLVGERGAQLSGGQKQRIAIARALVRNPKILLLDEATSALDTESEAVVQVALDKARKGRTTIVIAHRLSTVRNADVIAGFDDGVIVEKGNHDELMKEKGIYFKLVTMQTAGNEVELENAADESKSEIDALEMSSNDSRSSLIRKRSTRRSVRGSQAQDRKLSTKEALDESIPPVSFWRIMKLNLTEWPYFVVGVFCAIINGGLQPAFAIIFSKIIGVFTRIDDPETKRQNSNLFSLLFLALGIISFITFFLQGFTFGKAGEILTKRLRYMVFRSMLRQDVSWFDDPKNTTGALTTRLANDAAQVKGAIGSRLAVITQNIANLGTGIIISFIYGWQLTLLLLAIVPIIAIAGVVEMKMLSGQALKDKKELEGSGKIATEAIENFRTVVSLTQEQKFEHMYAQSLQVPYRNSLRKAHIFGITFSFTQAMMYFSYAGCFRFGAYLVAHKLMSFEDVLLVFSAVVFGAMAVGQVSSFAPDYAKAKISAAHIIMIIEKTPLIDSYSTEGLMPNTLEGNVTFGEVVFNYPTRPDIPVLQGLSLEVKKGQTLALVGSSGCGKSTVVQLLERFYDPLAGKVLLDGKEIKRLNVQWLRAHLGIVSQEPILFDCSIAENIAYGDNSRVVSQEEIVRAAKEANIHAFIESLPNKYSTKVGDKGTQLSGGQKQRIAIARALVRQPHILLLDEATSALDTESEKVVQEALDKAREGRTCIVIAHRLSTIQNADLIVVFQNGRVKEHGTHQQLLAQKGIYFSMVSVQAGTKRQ

[2] = Phase I DDI study with sacubitril/valsartan; type: in vivo, human; settings: administered with sacubitril/valsartan
UGT1A4 = target: T2, UGT1A4 (Homo sapiens, UniProt P22310); assay: Inhibitory potency towards UGT isoforms: UGT1A4; type: in vitro ADME
T2 sequence (P22310 29-534): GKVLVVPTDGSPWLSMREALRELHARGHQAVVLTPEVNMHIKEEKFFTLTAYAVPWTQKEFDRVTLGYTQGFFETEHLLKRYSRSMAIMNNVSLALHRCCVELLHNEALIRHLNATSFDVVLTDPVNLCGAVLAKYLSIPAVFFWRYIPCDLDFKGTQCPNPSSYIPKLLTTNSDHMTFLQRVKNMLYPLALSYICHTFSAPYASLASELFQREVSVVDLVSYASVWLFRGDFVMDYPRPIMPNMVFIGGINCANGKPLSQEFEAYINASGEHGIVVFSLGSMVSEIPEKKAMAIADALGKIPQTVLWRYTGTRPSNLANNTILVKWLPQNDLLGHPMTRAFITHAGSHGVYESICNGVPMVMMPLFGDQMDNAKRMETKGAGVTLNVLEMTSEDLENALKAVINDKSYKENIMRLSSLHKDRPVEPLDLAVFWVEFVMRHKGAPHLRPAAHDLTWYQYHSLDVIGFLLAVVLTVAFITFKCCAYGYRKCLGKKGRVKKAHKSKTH

[3] = Phase I DDI study with mefenamic acid; type: in vivo, human
CYP1A2 = assay: CYP induction in cultured human hepatocytes: CYP1A2; type: in vitro ADME; settings: three donors, up to 10,000 μg/L (23.5 µM)
CYP2B6 = assay: CYP induction in cultured human hepatocytes: CYP2B6; type: in vitro ADME; settings: three donors, up to 10,000 μg/L (23.5 µM)
OATP1B3 = target: T3, OATP1B3 (Homo sapiens, UniProt Q9NPD5); assay: Substrate properties towards OATP1B3; type: in vitro ADME
T3 sequence (Q9NPD5 1-702): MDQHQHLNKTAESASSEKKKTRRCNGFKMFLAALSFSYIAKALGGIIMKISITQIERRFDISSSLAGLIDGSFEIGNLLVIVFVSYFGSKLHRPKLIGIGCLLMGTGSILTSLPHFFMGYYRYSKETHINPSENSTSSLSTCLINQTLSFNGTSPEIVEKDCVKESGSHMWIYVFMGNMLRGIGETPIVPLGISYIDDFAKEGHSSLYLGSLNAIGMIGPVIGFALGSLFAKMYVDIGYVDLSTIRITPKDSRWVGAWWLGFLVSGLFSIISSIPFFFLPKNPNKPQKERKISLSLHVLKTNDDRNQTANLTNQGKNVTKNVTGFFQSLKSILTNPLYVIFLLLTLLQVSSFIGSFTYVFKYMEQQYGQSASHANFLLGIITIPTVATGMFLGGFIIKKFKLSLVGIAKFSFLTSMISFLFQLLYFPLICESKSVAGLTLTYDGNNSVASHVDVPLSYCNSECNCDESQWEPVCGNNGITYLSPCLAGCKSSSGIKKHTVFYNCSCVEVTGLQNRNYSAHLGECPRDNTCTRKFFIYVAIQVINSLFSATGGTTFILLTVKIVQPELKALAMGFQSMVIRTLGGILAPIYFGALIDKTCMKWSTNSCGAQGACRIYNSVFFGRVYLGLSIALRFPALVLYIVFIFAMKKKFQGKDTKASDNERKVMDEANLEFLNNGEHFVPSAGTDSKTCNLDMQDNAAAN

CYP3A4 = assay: CYP induction in cultured human hepatocytes: CYP3A4; type: in vitro ADME; settings: one of the three donors
[4] = Phase I DDI study with omeprazole and magnesium/aluminum hydroxide; type: in vivo, human
In short: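 Randomized, open-label, three-fold crossover in healthy men. Test compound 5 mg single oral dose given fasting: alone; with omeprazole 40 mg QD for 5 days (pre- and co-dosed); or with a single 10 mL magnesium hydroxide 600 mg/aluminum oxide 900 mg antacid.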

[5] = with mefenamic acid vs vericiguat 2.5 mg SD alone, fed
[6] = pre- and co-administration of omeprazole vs vericiguat alone

- IC50 (UGT1A1): > 50 µM
- Substrate of P-glycoprotein (P-glycoprotein): substrate
- Decrease in AUC0–24 of vericiguat [2]: about 7%
- Decrease in Cmax of vericiguat [2]: ~9%
- IC50 (UGT1A4): > 50 µM
- Increase in AUC of vericiguat ([3]; inhibition of UGT1A9 by mefenamic acid): 20%
- AUC of vericiguat, point estimate of treatment ratio [3, 5]: 1.197
- Cmax of vericiguat, point estimate of treatment ratio [3, 5]: 0.967
- Induction of CYP1A2 (CYP1A2): no significant induction
- Induction of CYP2B6 (CYP2B6): no significant induction
- Substrate of OATP1B3 (OATP1B3): not a substrate
- CYP3A4 mRNA induction relative to rifampicin [positive control] response (CYP3A4; highest tested concentration): 4%
- Increase in CYP3A4 messenger RNA (CYP3A4; highest tested concentration 10,000 μg/L (23.5 µM)): 2.7 fold
- Reduction in the bioavailability of vericiguat ([4]; co-administration in fasting conditions of omeprazole (40 mg once daily) and magnesium/aluminum hydroxide (600/900 mg) relative to vericiguat alone): about 30%
- Reduction of AUC of vericiguat [4, 6]: 32%
- Reduction of Cmax of vericiguat [4, 6]: 49%
- Cmax of vericiguat, point estimate of treatment ratio ([4]; with omeprazole 40 mg QD vs vericiguat 5 mg SD alone, fasting): 0.504
Structure (SMILES): COC(=O)Nc1c(N)nc(-c2nn(Cc3ccccc3F)c3ncc(F)cc23)nc1N [Vericiguat]
- Plasma protein binding [1]: approximately 98%
